Experiments:
[1] = target: D(3) dopamine receptor (Homo sapiens) (UniProt P35462); assay: Displacement of [3H] spiperone from recombinant human D3 receptor expressed in CHO cell membranes at 10 uM after 120 mins by scintillation counting method relative to control
Procedure, shortened: (§1)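 Single-concentration screen at 10 μM within a commercial lead-profiling panel of 68 GPCRs, ion channels and transporters. Activity read as percent inhibition of specific radioligand binding to each target.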

[2] = target: Beta-1 adrenergic receptor (Homo sapiens) (UniProt P08588); assay: Displacement of [125I] cyanopindolol from full length human recombinant beta1 receptor expressed in CHOK1 cell membranes at 10 uM after 120 mins by scintillation counting method relative to control
Procedure, shortened: (§2)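 Single-concentration screen at 10 μM in an outsourced profiling panel of 68 GPCRs, ion channels and transporters. Activity read out as percent inhibition of specific radioligand binding.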

[3] = target: Cysteinyl leukotriene receptor 1 (Homo sapiens) (UniProt Q9Y271); assay: Displacement of [3H] LTD4 from recombinant human CysLT1 receptor expressed in CHOK1 cell membranes at 10 uM after 30 mins by scintillation counting method relative to control; procedure, shortened: as §2
Chain of Cysteinyl leukotriene receptor 1 (Homo sapiens) (Q9Y271 whole entry): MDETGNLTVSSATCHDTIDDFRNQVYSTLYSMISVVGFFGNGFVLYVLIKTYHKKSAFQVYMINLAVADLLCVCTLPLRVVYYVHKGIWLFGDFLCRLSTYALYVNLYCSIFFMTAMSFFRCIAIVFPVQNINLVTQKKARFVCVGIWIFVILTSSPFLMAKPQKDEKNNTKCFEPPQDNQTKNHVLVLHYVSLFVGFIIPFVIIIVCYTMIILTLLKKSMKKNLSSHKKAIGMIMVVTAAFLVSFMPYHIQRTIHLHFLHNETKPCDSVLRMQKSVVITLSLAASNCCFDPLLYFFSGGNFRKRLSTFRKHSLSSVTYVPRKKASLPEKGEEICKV

[4] = target: Endothelin receptor type B (Homo sapiens) (UniProt P24530); assay: Displacement of [125I] endothelin-1 from recombinant human ETB receptor expressed in CHOK1 cell membranes at 10 uM after 120 mins by scintillation counting method relative to control; procedure, shortened: as §2
[5] = target: Neuropeptide Y receptor type 1 (Homo sapiens) (UniProt P25929); assay: Displacement of [125I] Peptide YY from Y1 receptor in human SK-N-MC cell membrane at 10 uM after 60 mins by scintillation counting method relative to control; assay type: cell membranes; procedure, shortened: as §2
[6] = target: Alpha-1B adrenergic receptor (Rattus norvegicus) (UniProt P15823); assay: Displacement of [3H] prazosin from Wistar rat alpha1b receptor at 10 uM measured after 60 mins by scintillation counting method relative to control; procedure, shortened: as §2
Chain of Alpha-1B adrenergic receptor (Rattus norvegicus) (P15823 whole entry): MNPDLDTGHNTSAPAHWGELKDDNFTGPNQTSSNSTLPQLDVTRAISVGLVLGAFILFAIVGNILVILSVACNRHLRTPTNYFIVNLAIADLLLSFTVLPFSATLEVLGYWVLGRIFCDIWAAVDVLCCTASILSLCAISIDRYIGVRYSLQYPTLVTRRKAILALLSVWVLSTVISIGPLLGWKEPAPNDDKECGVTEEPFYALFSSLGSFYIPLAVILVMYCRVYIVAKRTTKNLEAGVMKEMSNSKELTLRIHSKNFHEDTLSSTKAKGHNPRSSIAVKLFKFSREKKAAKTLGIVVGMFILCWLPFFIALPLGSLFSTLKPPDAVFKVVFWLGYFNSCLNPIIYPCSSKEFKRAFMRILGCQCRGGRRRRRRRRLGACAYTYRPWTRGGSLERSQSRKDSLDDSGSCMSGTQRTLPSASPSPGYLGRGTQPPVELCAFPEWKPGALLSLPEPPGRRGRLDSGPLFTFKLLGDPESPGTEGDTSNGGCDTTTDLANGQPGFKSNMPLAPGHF

Rattus norvegicus [7] = species: Rattus norvegicus; assay: Displacement of [3H] GABA from GABA transporter in Wistar rat cerebral cortical membranes at 10 uM measured after 20 mins by scintillation counting method relative to control; procedure, shortened: as §2
[8] = target: Metabotropic glutamate receptor 6 (Homo sapiens, UniProt O15303); assay: Positive allosteric modulation of human mGlu6 receptor expressed in HEK cells assessed as increase in glutamate-induced calcium flux incubated for 142 secs followed by glutamate addition measured after 120 secs by Fluo4-AM dye based fluorescence assay; assay type: functional, cell-based
[9] = target: Neuropeptide Y receptor type 2 (Homo sapiens) (UniProt P49146); assay: Displacement of [125I] Peptide YY from Y2 receptor in human KAN-TS cell membrane at 10 uM after 120 mins by scintillation counting method relative to control; assay type: cell membranes; procedure, shortened: as §2
Oryctolagus cuniculus = species: Oryctolagus cuniculus; assay: Inhibition of rabbit P2X receptor at 10 uM relative to control; procedure, shortened: as §1
Cytochrome P450 1A2 = target: T1, Cytochrome P450 1A2 (Homo sapiens, UniProt P05177); assay: Inhibition of CYP1A2 in human liver microsomes using phenacetin as substrate preincubated for 15 mins followed by NADPH addition measured after 8 mins by LC-MS/MS analysis; assay type: ADME
T1 sequence (P05177 whole entry): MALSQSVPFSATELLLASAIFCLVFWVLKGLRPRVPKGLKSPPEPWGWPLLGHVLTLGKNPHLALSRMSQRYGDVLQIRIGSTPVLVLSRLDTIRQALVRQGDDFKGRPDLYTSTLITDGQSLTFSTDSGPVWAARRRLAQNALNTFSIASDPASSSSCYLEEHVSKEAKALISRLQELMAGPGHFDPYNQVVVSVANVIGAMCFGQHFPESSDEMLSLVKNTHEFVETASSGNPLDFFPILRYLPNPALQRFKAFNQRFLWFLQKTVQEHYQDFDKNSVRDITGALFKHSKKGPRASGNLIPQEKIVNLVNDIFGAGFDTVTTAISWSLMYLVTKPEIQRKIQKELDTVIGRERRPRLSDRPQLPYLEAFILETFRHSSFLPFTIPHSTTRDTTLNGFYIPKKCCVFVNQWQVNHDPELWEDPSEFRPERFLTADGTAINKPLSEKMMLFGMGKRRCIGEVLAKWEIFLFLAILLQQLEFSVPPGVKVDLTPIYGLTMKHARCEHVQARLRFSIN

[10] = target: Kappa-type opioid receptor (Homo sapiens) (UniProt P41145); assay: Displacement of [3H] diprenorphine from recombinant human kappa opioid receptor expressed in HEK293 cell membranes at 10 uM after 60 mins by scintillation counting method relative to control; procedure, shortened: as §2
[11] = target: Adenosine receptor A1 (Homo sapiens) (UniProt P30542); assay: Displacement of [3H] DPCPX from full length human recombinant A1 receptor expressed in CHOK1 cell membranes at 10 uM after 90 mins by scintillation counting method relative to control; procedure, shortened: as §2
[12] = target: Epidermal growth factor receptor (Homo sapiens) (UniProt P00533); assay: Displacement of [125I] EGF from EGFR in human A431 cells at 10 uM after 60 mins by scintillation counting method relative to control; assay type: cell-based; procedure, shortened: as §2
Chain of Epidermal growth factor receptor (Homo sapiens) (P00533 whole entry): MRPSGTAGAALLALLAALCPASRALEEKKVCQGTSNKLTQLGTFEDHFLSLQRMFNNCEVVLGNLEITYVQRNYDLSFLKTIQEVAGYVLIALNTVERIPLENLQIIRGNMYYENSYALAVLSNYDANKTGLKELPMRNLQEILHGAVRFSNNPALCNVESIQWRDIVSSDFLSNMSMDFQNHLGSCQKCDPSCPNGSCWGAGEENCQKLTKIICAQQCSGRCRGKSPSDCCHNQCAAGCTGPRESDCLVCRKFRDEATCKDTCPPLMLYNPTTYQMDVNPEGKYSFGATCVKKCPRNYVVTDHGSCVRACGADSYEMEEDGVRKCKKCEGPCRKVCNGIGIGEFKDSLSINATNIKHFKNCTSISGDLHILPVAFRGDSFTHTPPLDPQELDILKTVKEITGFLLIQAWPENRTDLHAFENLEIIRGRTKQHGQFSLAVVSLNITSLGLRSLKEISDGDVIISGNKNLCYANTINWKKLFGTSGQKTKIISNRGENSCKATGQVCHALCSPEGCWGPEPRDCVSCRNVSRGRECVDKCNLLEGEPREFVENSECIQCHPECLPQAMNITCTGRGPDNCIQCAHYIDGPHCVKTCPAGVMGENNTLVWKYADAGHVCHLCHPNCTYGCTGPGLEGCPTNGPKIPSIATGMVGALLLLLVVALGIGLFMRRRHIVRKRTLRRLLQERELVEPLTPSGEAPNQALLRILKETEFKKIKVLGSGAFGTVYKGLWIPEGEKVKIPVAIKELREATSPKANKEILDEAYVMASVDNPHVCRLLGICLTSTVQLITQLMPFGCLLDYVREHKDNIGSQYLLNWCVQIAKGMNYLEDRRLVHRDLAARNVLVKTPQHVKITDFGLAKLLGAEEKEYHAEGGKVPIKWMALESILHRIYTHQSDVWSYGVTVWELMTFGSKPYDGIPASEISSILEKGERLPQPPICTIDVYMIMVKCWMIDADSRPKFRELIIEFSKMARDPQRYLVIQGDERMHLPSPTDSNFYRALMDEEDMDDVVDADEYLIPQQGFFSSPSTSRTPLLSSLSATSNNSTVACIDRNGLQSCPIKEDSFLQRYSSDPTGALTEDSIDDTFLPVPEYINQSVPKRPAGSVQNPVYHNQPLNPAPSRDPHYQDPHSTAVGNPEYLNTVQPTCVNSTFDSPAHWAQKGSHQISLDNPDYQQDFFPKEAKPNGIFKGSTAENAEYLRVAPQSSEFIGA

[13] = target: L-type calcium channel, benzothiazepine site (Rattus norvegicus, UniProt P22002+P27732+Q02485); assay: Inhibition of rat L-type calcium channel benzothiazepine site at 10 uM relative to control; assay type: protein assay
[14] = target: Metabotropic glutamate receptor 2 (Rattus norvegicus, UniProt P31421); assay: Positive allosteric modulation of rat mGlu2 receptor expressed in HEK cells assessed as increase in glutamate-induced calcium flux incubated for 142 secs followed by glutamate addition measured after 120 secs by Fluo4-AM dye based fluorescence assay; assay type: functional, cell-based
[15] = target: 5-hydroxytryptamine receptor 1A (Homo sapiens) (UniProt P08908); assay: Displacement of [3H] 8-OH-DPAT from full length human recombinant 5-HT1A receptor expressed in CHOK1 cell membranes at 10 uM after 60 mins by scintillation counting method relative to control; procedure, shortened: as §2
[16] = target: Metabotropic glutamate receptor 1 (Rattus norvegicus, UniProt P23385); assay: Positive allosteric modulation of rat mGlu1 receptor expressed in HEK cells assessed as increase in glutamate-induced calcium flux incubated for 142 secs followed by glutamate addition measured after 120 secs by Fluo4-AM dye based fluorescence assay; assay type: functional, cell-based
Chain of Metabotropic glutamate receptor 1 (P23385 whole entry): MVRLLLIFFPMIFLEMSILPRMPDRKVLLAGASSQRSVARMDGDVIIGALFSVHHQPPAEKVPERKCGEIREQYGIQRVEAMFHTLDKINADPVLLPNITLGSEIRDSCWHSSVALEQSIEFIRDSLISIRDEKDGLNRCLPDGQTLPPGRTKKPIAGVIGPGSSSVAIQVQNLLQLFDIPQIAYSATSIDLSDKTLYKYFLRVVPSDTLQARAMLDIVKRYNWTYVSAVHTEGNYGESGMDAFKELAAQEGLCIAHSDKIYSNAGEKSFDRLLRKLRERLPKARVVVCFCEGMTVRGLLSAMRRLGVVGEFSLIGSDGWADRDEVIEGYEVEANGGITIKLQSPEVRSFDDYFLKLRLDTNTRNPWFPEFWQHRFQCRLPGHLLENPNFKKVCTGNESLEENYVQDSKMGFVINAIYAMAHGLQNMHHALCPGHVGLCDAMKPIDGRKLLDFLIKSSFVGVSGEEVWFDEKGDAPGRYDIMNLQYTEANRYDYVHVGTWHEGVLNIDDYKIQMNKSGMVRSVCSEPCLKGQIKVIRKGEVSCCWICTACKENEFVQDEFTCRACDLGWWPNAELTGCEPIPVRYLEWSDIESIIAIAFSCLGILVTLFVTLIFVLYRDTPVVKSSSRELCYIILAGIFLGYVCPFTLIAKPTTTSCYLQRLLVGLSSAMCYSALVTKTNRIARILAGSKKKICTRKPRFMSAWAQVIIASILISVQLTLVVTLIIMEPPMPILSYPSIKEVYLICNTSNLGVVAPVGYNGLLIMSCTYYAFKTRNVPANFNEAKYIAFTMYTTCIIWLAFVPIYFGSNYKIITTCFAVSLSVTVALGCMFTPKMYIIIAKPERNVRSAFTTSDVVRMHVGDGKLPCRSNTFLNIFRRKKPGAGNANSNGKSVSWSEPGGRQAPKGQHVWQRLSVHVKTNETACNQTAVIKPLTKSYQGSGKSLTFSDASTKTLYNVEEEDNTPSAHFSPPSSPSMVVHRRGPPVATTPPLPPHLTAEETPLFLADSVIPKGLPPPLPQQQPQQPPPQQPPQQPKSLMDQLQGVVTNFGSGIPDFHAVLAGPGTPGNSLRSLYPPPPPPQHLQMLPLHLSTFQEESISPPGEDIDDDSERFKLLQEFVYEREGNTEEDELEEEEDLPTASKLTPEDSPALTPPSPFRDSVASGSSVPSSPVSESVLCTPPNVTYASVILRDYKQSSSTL

Rattus norvegicus [17] = species: Rattus norvegicus; assay: Displacement of [35S] ATP-alphaS from Wistar rat brain P2Y receptor at 10 uM measured after 60 mins by scintillation counting method relative to control; procedure, shortened: as §2
Rattus norvegicus [18] = species: Rattus norvegicus; assay: Inhibition of rat kainate glutamate receptor at 10 uM relative to control; procedure, shortened: as §1
[19] = target: Metabotropic glutamate receptor 3 (Rattus norvegicus, UniProt P31422); assay: Negative allosteric modulation of rat mGlu3 receptor expressed in HEK cells harboring GIRK channel assessed as decrease in glutamate-induced thallium flux incubated for 142 secs followed by glutamate addition measured after 120 secs by Fluo4-AM dye based fluorescence assay; assay type: functional, cell-based
Chain of Metabotropic glutamate receptor 3 (P31422 whole entry): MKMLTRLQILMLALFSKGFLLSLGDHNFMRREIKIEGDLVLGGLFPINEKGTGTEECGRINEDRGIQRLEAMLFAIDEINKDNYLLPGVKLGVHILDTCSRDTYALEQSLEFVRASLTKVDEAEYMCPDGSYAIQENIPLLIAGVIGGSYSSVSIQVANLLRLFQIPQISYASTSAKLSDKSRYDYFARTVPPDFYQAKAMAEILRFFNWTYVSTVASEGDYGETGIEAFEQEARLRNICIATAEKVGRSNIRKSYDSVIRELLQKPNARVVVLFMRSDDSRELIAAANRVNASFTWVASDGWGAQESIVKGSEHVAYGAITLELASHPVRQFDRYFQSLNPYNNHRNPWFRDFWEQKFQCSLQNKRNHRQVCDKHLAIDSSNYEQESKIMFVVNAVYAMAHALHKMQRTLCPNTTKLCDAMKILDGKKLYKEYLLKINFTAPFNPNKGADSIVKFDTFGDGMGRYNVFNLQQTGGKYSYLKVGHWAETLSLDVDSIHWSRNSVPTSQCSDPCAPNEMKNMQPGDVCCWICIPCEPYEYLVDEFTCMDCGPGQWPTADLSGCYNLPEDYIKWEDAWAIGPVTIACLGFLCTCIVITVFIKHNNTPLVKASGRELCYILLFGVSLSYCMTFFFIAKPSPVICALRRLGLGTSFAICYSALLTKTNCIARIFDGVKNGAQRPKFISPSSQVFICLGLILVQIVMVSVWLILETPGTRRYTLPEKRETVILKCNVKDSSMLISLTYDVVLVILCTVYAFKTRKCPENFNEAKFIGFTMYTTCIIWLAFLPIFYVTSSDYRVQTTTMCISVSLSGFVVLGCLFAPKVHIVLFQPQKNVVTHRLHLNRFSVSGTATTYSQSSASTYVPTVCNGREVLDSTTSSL

Mus musculus = assay: Antipsychotic activity in wild-type contextual fear conditioning C57/B6 mouse model assessed as pro-cognitive effects on associative learning by measuring freezing at 50 mg/kg, ip treated 15 mins prior to training measured during 3 mins testing period (reference value: 65.5 +/- […])
[20] = target: Muscarinic acetylcholine receptor M2 (Homo sapiens) (UniProt P08172); assay: Displacement of [3H] N-methylscopolamine from recombinant human M2 receptor expressed in CHOK1 cell membranes at 10 uM after 120 mins by scintillation counting method relative to control; procedure, shortened: as §2
Chain of Muscarinic acetylcholine receptor M2 (Homo sapiens) (P08172 whole entry): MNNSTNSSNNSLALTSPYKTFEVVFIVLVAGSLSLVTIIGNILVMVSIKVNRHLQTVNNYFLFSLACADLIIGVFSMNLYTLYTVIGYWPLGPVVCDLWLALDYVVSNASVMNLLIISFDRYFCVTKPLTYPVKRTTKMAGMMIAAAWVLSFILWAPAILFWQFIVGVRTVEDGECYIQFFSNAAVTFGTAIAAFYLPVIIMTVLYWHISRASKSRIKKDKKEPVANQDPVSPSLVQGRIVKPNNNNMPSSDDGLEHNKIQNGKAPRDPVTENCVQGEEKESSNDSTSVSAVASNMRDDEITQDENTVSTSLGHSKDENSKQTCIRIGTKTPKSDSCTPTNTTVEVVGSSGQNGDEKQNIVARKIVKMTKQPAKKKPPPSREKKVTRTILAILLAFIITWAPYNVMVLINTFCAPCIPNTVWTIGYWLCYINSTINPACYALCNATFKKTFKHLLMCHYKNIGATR

Chain of D(3) dopamine receptor (Homo sapiens) (P35462 whole entry): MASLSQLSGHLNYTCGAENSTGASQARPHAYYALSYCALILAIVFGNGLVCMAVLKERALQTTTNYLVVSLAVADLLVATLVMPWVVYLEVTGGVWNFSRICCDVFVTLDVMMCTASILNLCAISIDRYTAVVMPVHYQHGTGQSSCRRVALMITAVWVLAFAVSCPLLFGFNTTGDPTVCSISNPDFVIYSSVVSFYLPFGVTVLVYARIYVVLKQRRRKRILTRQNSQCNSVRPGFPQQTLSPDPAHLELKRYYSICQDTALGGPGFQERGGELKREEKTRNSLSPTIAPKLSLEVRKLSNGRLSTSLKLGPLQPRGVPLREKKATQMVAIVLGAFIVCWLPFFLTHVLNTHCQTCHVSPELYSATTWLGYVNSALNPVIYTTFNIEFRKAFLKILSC

COc1ccc(-c2c(C)nn3c(C(F)(F)F)cc(C)nc23)c(F)c1F
< 50%: inhibition [1] | inhibition [2] | inhibition [3] | inhibition [4] | inhibition [5] | inhibition [6] | inhibition (Rattus norvegicus [7]) | inhibition [9] | inhibition (Oryctolagus cuniculus) | inhibition [10] | inhibition [11] | inhibition [12] | inhibition at 10 µM [13] | inhibition [15] | inhibition (Rattus norvegicus [17]) | inhibition (Rattus norvegicus [18]) | inhibition [20]
> 10 µM: EC50 [8] | EC50 [14] | EC50 [16] | IC50 [19]
76.8%: Activity (Mus musculus)
3.08 µM: IC50 (Cytochrome P450 1A2)

Source: ChEMBL document CHEMBL4138139, “Discovery of VU6005649, a CNS Penetrant mGlu7/8 Receptor PAM Derived from a Series of Pyrazolo[1,5-a]pyrimidines” (ACS Med Chem Lett, 2017)
